Experimental data taken from ChEMBL document CHEMBL2034858, “An efficient one-pot synthesis, structure, antimicrobial and antioxidant investigations of some novel quinolyldibenzo[b,e][1,4]diazepinones” (2012).
In brackets after ≈: the same amount, converted by molar mass.

Assays:
[1] = system: Mycobacterium tuberculosis; assay: Antitubercular activity against Mycobacterium tuberculosis H37Rv at 250 ug/mL; format: functional; details: read-out: GI
How it was run: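 M. tuberculosis H37Rv tested on conventional L.J. (Löwenstein–Jensen) medium; activity read as percent growth inhibition.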

[2] = system: Streptococcus pneumoniae; assay: Antibacterial activity against Streptococcus pneumoniae MTCC 1936 after 24 hrs by micro-broth dilution method; format: functional; details: MTCC 1936, 24 h
[3] = system: Aspergillus fumigatus; assay: Antifungal activity against Aspergillus fumigatus MTCC 3008 after 48 hrs by micro-broth dilution method; format: functional
[4] = system: Escherichia coli; assay: Antibacterial activity against Escherichia coli MTCC 443 after 24 hrs by micro-broth dilution method; format: functional; details: MTCC 443, 24 h
[5] = system: Candida albicans; assay: Antifungal activity against Candida albicans MTCC 227 after 48 hrs by micro-broth dilution method; format: functional
[6] = system: Vibrio cholerae; assay: Antibacterial activity against Vibrio cholerae MTCC 3906 after 24 hrs by micro-broth dilution method; format: functional; details: MTCC 3906, 24 h
[7] = system: Bacillus subtilis; assay: Antibacterial activity against Bacillus subtilis MTCC 441 after 24 hrs by micro-broth dilution method; format: functional; details: MTCC 441, 24 h
[8] = system: Clostridium tetani; assay: Antibacterial activity against Clostridium tetani MTCC 449 after 24 hrs by micro-broth dilution method; format: functional; details: MTCC 449, 24 h
[9] = system: Salmonella typhi; assay: Antibacterial activity against Salmonella typhi MTCC 98 after 24 hrs by micro-broth dilution method; format: functional, Salmonella enterica subsp. enterica serovar Typhi; details: Salmonella enterica, MTCC 98, 24 h
[10] = Antioxidant activity assessed as ascorbic acid equivalent/100g at 200 ug/mL by FRAP assay; format: functional
[11] = system: Mycobacterium tuberculosis; assay: Antitubercular activity against Mycobacterium tuberculosis H37Rv at > 256 ug/mL; format: functional

Molecule	inhibition of growth at 250 µg/mL [1] [%]	MIC [2] [mg/L]	MIC ([3]; MTCC 3008, 48 h) [mg/L]	MIC [4] [mg/L]	MIC ([5]; MTCC 227, 48 h) [mg/L]	MIC [6] [mg/L]	MIC [7] [mg/L]	MIC [8] [mg/L]	MIC [9] [mg/L]	Activity [10] [mmol]	MIC [3] [mg/L]	MIC [5] [mg/L]	growth inhibition (GI) [11] [%]
C=CCN1c2ccccc2NC2=C(C(=O)CCC2)C1c1cc2ccc(Cl)cc2n(CC=C)c1=O (stereo not drawn)	76	> 250	> 250	62.5 (≈ 132 µM)	> 250	250 (≈ 530 µM)	250 (≈ 530 µM)	500 (≈ 1060 µM)	200 (≈ 424 µM)	361	–	–	–
O=C(O)c1cn(C2CC2)c2cc(N3CCNCC3)c(F)cc2c1=O [CIPROFLOXACIN]	–	50 (≈ 151 µM)	–	25 (≈ 75.4 µM)	–	25 (≈ 75.4 µM)	–	–	25 (≈ 75.4 µM)	–	–	–	–
C=CCn1c(=O)c(C2Nc3ccccc3NC3=C2C(=O)CCC3)cc2ccc(C)cc21 (stereo not drawn)	75	> 250	250 (≈ 608 µM)	62.5 (≈ 152 µM)	> 250	100 (≈ 243 µM)	200 (≈ 486 µM)	500 (≈ 1220 µM)	100 (≈ 243 µM)	499	–	–	–
C=CCN1c2ccccc2NC2=C(C(=O)CC(C)(C)C2)C1c1cc2ccccc2n(CC=C)c1=O (stereo not drawn)	< 50	> 250	> 250	250 (≈ 537 µM)	250 (≈ 537 µM)	> 250	> 250	500 (≈ 1070 µM)	> 250	266	–	–	–
C=CCN1c2ccccc2NC2=C(C(=O)CC(C)(C)C2)C1c1cc2ccc(C)cc2n(CC=C)c1=O (stereo not drawn)	67	250 (≈ 521 µM)	> 250	200 (≈ 417 µM)	> 250	> 250	250 (≈ 521 µM)	250 (≈ 521 µM)	250 (≈ 521 µM)	358	–	–	–
C=CCn1c(=O)c(C2Nc3ccccc3NC3=C2C(=O)CC(C)(C)C3)cc2cc(C)ccc21 (stereo not drawn)	96	250 (≈ 569 µM)	250 (≈ 569 µM)	> 250	> 250	250 (≈ 569 µM)	200 (≈ 455 µM)	500 (≈ 1140 µM)	250 (≈ 569 µM)	462	–	–	–
NYSTATIN	–	–	–	–	–	–	–	–	–	–	100	100	–
C=CCn1c(=O)c(C2Nc3ccccc3NC3=C2C(=O)CCC3)cc2ccc(Cl)cc21 (stereo not drawn)	< 50	250 (≈ 579 µM)	> 250	100 (≈ 232 µM)	> 250	250 (≈ 579 µM)	250 (≈ 579 µM)	250 (≈ 579 µM)	250 (≈ 579 µM)	490	–	–	–
Clc1ccc(COC(Cn2ccnc2)c2ccc(Cl)cc2Cl)c(Cl)c1 (stereo not drawn) [MICONAZOLE]	–	–	–	–	–	–	–	–	–	–	–	–	99
OC(Cn1cncn1)(Cn1cncn1)c1ccc(F)cc1F [FLUCONAZOLE]	–	–	–	–	–	–	–	–	–	–	–	–	99
C=CCN1c2ccccc2NC2=C(C(=O)CC(C)(C)C2)C1c1cc2cc(C)ccc2n(CC=C)c1=O (stereo not drawn)	< 50	250 (≈ 521 µM)	250 (≈ 521 µM)	100 (≈ 208 µM)	> 250	> 250	> 250	250 (≈ 521 µM)	200 (≈ 417 µM)	292	–	–	–
C=CCn1c(=O)c(C2Nc3ccccc3NC3=C2C(=O)CC(C)(C)C3)cc2ccccc21 (stereo not drawn)	< 50	> 250	> 250	200 (≈ 470 µM)	> 250	> 250	> 250	200 (≈ 470 µM)	> 250	324	–	–	–
C=CCn1c(=O)c(C2Nc3ccccc3NC3=C2C(=O)CC(C)(C)C3)cc2ccc(C)cc21 (stereo not drawn)	91	> 250	> 250	250 (≈ 569 µM)	> 250	> 250	250 (≈ 569 µM)	250 (≈ 569 µM)	250 (≈ 569 µM)	270	–	–	–
C=CCN1c2ccccc2NC2=C(C(=O)CC(C)(C)C2)C1c1cc2ccc(Cl)cc2n(CC=C)c1=O (stereo not drawn)	< 50	> 250	> 250	> 250	> 250	500 (≈ 1000 µM)	> 250	500 (≈ 1000 µM)	> 250	401	–	–	–
C=CCn1c(=O)c(C2Nc3ccccc3NC3=C2C(=O)CC(C)(C)C3)cc2ccc(Cl)cc21 (stereo not drawn)	62	> 250	> 250	250 (≈ 544 µM)	> 250	> 250	250 (≈ 544 µM)	250 (≈ 544 µM)	100 (≈ 217 µM)	328	–	–	–
COC1=CC(=O)C[C@@H](C)[C@]12Oc1c(Cl)c(OC)cc(OC)c1C2=O [GRISEOFULVIN]	–	–	100 (≈ 283 µM)	–	500 (≈ 1420 µM)	–	–	–	–	–	–	–	–
CCn1cc(C(=O)O)c(=O)c2cc(F)c(N3CCNCC3)cc21 [NORFLOXACIN]	–	10 (≈ 31.3 µM)	–	10 (≈ 31.3 µM)	–	10 (≈ 31.3 µM)	100 (≈ 313 µM)	50 (≈ 157 µM)	10 (≈ 31.3 µM)	–	–	–	–
C=CCN1c2ccccc2NC2=C(C(=O)CCC2)C1c1cc2ccc(C)cc2n(CC=C)c1=O (stereo not drawn)	64	> 250	> 250	> 250	250 (≈ 554 µM)	100 (≈ 221 µM)	250 (≈ 554 µM)	500 (≈ 1110 µM)	200 (≈ 443 µM)	382	–	–	–
C=CCn1c(=O)c(C2Nc3ccccc3NC3=C2C(=O)CCC3)cc2ccccc21 (stereo not drawn)	< 50	200 (≈ 503 µM)	> 250	200 (≈ 503 µM)	> 250	200 (≈ 503 µM)	250 (≈ 629 µM)	250 (≈ 629 µM)	250 (≈ 629 µM)	347	–	–	–
C=CCn1c(=O)c(C2Nc3ccccc3NC3=C2C(=O)CCC3)cc2cc(C)ccc21 (stereo not drawn)	58	> 250	> 250	250 (≈ 608 µM)	> 250	500 (≈ 1220 µM)	250 (≈ 608 µM)	100 (≈ 243 µM)	250 (≈ 608 µM)	499	–	–	–
O=C(N[C@H](CO)[C@H](O)c1ccc([N+](=O)[O-])cc1)C(Cl)Cl [CHLORAMPHENICOL]	–	50 (≈ 155 µM)	–	50 (≈ 155 µM)	–	50 (≈ 155 µM)	50 (≈ 155 µM)	50 (≈ 155 µM)	50 (≈ 155 µM)	–	–	–	–
C=CCN1c2ccccc2NC2=C(C(=O)CCC2)C1c1cc2cc(C)ccc2n(CC=C)c1=O (stereo not drawn)	< 50	> 250	250 (≈ 554 µM)	250 (≈ 554 µM)	> 250	250 (≈ 554 µM)	200 (≈ 443 µM)	250 (≈ 554 µM)	250 (≈ 554 µM)	499	–	–	–
C=CCN1c2ccccc2NC2=C(C(=O)CCC2)C1c1cc2ccccc2n(CC=C)c1=O (stereo not drawn)	51	100 (≈ 229 µM)	250 (≈ 571 µM)	> 250	> 250	100 (≈ 229 µM)	100 (≈ 229 µM)	200 (≈ 457 µM)	250 (≈ 571 µM)	389	–	–	–
CC1(C)S[C@@H]2[C@H](NC(=O)[C@H](N)c3ccccc3)C(=O)N2[C@H]1C(=O)O [AMPICILLIN]	–	100 (≈ 286 µM)	–	100 (≈ 286 µM)	–	100 (≈ 286 µM)	250 (≈ 715 µM)	250 (≈ 715 µM)	100 (≈ 286 µM)	–	–	–	–
